Data set [1] can be described thus: Cmax in Sprague-Dawley rat at 2 mg/kg, po and 1 mg/kg, iv. Format: ADME, organism-based. The following applies: in vivo. In outline: (§1)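 Male Sprague-Dawley rats (200-250 g), n = 2, received 1 mg/kg iv, then 2 mg/kg orally in the same rat 24 h later. Plasma was taken from sampled blood by centrifugation and analysed by turbulent-flow LC/MS/MS. For blood/plasma distribution, blood was spiked at 109 ng/mL. Parameters came from plasma concentration-time profiles.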

Data set [2] addresses T1, Melanin-concentrating hormone receptor 1 (Rattus norvegicus, UniProt P97639). Put plainly: Displacement of [3H]SNAP 7941 from rat MCHR1 expressed in HEK293 cells. Type of data set: cell-based. In outline: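 Membranes from PEAK-RAPID HEK293 cells transiently transfected with rat MCH1 were incubated with varying concentrations of [3H]SNAP-7941. Buffer was 50 mM Tris, 10 mM MgCl2, 0.16 mM PMSF, 1 mM 1,10-phenanthroline, 0.2% BSA, pH 7.4; incubation 25 °C, 90 min. Ki is the mean ± SEM of n = 3.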

A short description of data set [3]: Half life in Sprague-Dawley rat at 2 mg/kg, po and 1 mg/kg, iv. Format: ADME, organism-based. The following applies: in vivo. In outline: as §1
A short description of data set [4]: Tmax in Sprague-Dawley rat at 2 mg/kg, po and 1 mg/kg, iv. Type of data set: ADME, organism-based. The following applies: in vivo. In outline:
as §1

Data set [5] concerns the target T1, Melanin-concentrating hormone receptor 1. Description: Antagonist activity at rat MCHR1 expressed in HEK293 cells assessed as effect on calcium mobilization. Type of data set: functional, cell-based. In outline: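 HEK293 cells stably expressing rat MCH1 were seeded for 16 h, loaded with 1.5 µM Fluo4 in HBSS for 60 min, washed, and preincubated 20 min with a range of test concentrations. They were then challenged with 30 nM MCH peptide. Calcium-driven fluorescence was read on a FLIPR, and IC50 came from nonlinear curve fitting.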
For orientation: Calcium flux is commonly read through the fluorescence of an indicator in the cells.

A short description of data set [6]: Bioavailability in Sprague-Dawley rat at 2 mg/kg, po and 1 mg/kg, iv. The following applies: in vivo. Format: ADME, organism-based. In outline:
as §1

Data set [7] is described as follows: Blood clearance in Sprague-Dawley rat at 2 mg/kg, po and 1 mg/kg, iv. Type of data set: ADME, organism-based. The following applies: whole blood. In outline:
as §1

Data set [8] in a line: Volume of distribution in Sprague-Dawley rat at 2 mg/kg, po and 1 mg/kg, iv. Type of data set: ADME, organism-based. The following applies: in vivo, read-out: Vss. In outline:
as §1

Data set [9] is described as follows: Plasma clearance in Sprague-Dawley rat at 2 mg/kg, po and 1 mg/kg, iv. Type of data set: ADME, organism-based. In outline:
as §1

Data set [10] deals with Rattus norvegicus. Put plainly: Anxiolytic activity in rat assessed as increase in social interaction time at 0.3 mg/kg, po relative to control.
The nature of data set [11]: Drug level in Sprague-Dawley rat plasma at 10 mg/kg, po after 1 hr. Format: ADME, organism-based. Set-up: dose 10 mg/kg, route oral. In outline: (§2)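 Femoral-artery-cannulated male Sprague-Dawley rats (300-350 g), n = 3, were given 10 mg/kg orally in vehicle. Blood was drawn predose and at 1, 2 and 4 h; brains were collected at 4 h and stored at -80 °C. Plasma or brain homogenate was pooled from three rats per time point, protein-precipitated and analysed by LC/MS/MS. Quantitation limits were 2 ng/mL plasma and 2 ng/g brain.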

A short description of data set [12]: Drug level in Sprague-Dawley rat plasma at 10 mg/kg, po after 4 hrs. Type of data set: ADME, organism-based. Set-up: dose 10 mg/kg, route oral. In outline:
as §2

Data set [13] is described as follows: Drug level in Sprague-Dawley rat brain at 10 mg/kg, po after 4 hrs. Format: ADME, organism-based. Set-up: dose 10 mg/kg, route oral. The following applies: read-out: Drug uptake. In outline: as §2
Data set [14] is described as follows: Drug level in Sprague-Dawley rat plasma at 10 mg/kg, po after 2 hrs. Type of data set: ADME, organism-based. Also on record: dose 10 mg/kg, route oral. In outline:
as §2

The species named for data set [15] is Rattus norvegicus. Put plainly: Anxiolytic activity in rat assessed as increase in social interaction time relative to control. Format: functional. In outline: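 Rats were acclimated 5 days, housed singly 5 days and handled 5 min daily. Weight-matched (±5%) unfamiliar pairs got identical treatment 1 h before testing, five pairs per group. Chlordiazepoxide 5 mg/kg was the reference. Pairs were placed 15 min in a floor-gridded arena, sessions were videotaped, and social interaction time was scored.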

A short description of data set [16]: Cmax in Sprague-Dawley rat at 1 mg/kg, po and 1 mg/kg, iv. The following applies: in vivo. Format: ADME, organism-based. In outline: (§3)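 Sprague-Dawley rats were dosed 1 mg/kg orally (n = 2) and 1 mg/kg iv (n = 2). Plasma concentration-time profiles were measured by LC/MS/MS and used for pharmacokinetic analysis.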
A short description of data set [17]: Volume of distribution in Sprague-Dawley rat at 1 mg/kg, po and 1 mg/kg, iv. The following applies: in vivo, read-out: Vss. Type of data set: ADME, organism-based. In outline: as §3
Data set [18] is described as follows: Bioavailability in Sprague-Dawley rat at 1 mg/kg, po and 1 mg/kg, iv. Type of data set: ADME, organism-based. The following applies: in vivo. In outline:
as §3

A short description of data set [19]: Plasma clearance in Sprague-Dawley rat at 1 mg/kg, po and 1 mg/kg, iv. Type of data set: ADME, organism-based. In outline:
as §3

Data set [20] is described as follows: Half life in Sprague-Dawley rat at 1 mg/kg, po and 1 mg/kg, iv. The following applies: in vivo. Type of data set: ADME, organism-based. In outline:
as §3

A short description of data set [21]: Tmax in Sprague-Dawley rat at 1 mg/kg, po and 1 mg/kg, iv. Type of data set: ADME, organism-based. The following applies: in vivo. In outline:
as §3

Structures are written as SMILES. A value given as a limit tells only on which side of the number the result lay.

From ChEMBL document CHEMBL1148740, “Synthesis and SAR investigations for novel melanin-concentrating hormone 1 receptor (MCH1) antagonists Part 1. The discovery of arylacetamides as viable replacements for the dihydropyrimidinone moiety of an HTS hit” (J Med Chem, 2007) come the findings set out here.

T1 sequence (P97639 whole entry): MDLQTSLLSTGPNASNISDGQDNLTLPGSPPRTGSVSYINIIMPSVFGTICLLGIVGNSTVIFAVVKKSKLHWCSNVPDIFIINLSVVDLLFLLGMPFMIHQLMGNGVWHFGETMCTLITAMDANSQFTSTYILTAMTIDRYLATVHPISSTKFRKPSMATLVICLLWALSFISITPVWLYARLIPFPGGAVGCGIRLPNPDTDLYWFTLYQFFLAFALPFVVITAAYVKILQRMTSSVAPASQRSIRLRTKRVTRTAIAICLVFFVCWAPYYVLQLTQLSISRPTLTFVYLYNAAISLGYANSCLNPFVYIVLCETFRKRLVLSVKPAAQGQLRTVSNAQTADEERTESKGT

One may read the Cmax as the highest concentration seen after dosing. In general, Ki refers to a measure of affinity in units of concentration, obtained from inhibition or displacement. Broadly, the half-life is the time in which the quantity being followed falls by half. Lower therefore signals fast loss. As usually defined, the Tmax is the time from dosing to the highest level. What is called IC50 is the concentration at which inhibition is half-maximal. As a reminder, the bioavailability is dose-corrected exposure relative to a reference, in per cent. A high value points to much systemic uptake. Turning to `Cc1ccc(NC(=O)C(C)C)cc1C1CCN(CCCNC(=O)[C@@H](C)c2ccc(F)cc2)CC1`, the concentration in data set [1] peaked (Cmax) at 305 ng/mL. Also, in data set [2], the inhibition constant Ki amounted to 10 nM. Also, the half-life in [3] is 4.2 h. The Tmax in data set [4] was 2.2 h. Besides, the IC50 in data set [5] turned out to be 26 nM. The bioavailability in data set [6] came to 81%. Besides, the clearance in data set [7] was 55 mL/min/kg; in data set [9], 25 mL/min/kg. For the same molecule, in data set [8], the Vd stood at 3.4 L/kg.

`CC(C)C(=O)Nc1c(F)cc(F)c(C2CCN(CCCNC(=O)C(c3ccc(F)cc3)c3ccc(F)cc3)CC2)c1F` yielded an inhibition constant Ki in [2] of 2.9 nM.

For the molecule `CC(C)C(=O)Nc1cccc(C2CCN(CCCNC(=O)C(c3ccc(F)cc3)c3ccc(F)cc3)CC2)c1`, in data set [2], the Ki was found to be 1.4 nM. Moreover, in data set [5], the IC50 was 13 nM.

Consider `Cc1ccc(NC(=O)C(C)C)cc1C1CCN(CCCNC(=O)C(C)c2ccccc2)CC1` (single isomer, unassigned; form 1), for which, in data set [2], the affinity corresponds to a Ki of 34 nM. Also, the IC50 in data set [5] stood at 68 nM.

In turn, `CC(C)C(=O)Nc1cccc(C2CCN(CCCCNC(=O)C(c3ccccc3)c3ccccc3)CC2)c1` registered a Ki in [2] of 50 nM. The IC50 in data set [5] is 620 nM.

Regarding `CNC1=Nc2ccc(Cl)cc2C(c2ccccc2)=[N+]([O-])C1` [CHLORDIAZEPOXIDE], the Time in the data set on Rattus norvegicus [10] is 85.1 s.

In the case of `CCCCCC(C(=O)NCCCN1CCC(c2cccc(NC(=O)C(C)C)c2)CC1)(c1ccccc1)c1ccccc1`, the inhibition constant Ki in data set [2] is 8.5 nM.

Regarding `Cc1ccc(NC(=O)C(C)C)cc1C1CCN(CCCNC(=O)C(O)(c2ccccc2)c2ccccc2)CC1`, the Ki in data set [2] worked out at 0.6 nM. In data set [5], the IC50 is 27 nM.

In the case of `CCC(C(=O)NCCCN1CCC(c2cccc(NC(=O)C(C)C)c2)CC1)(c1ccccc1)c1ccccc1`, the concentration for half-maximal inhibition (IC50) in data set [5] was 190 nM.

Molecule `CC(C)C(=O)Nc1cccc(C2CCN(CCCCCCNC(=O)C(c3ccccc3)c3ccccc3)CC2)c1` returned a Ki in data set [2] of 29 nM. For the same molecule, in data set [5], the IC50 was determined as 600 nM.

`Cc1ccc(C2CCN(CCCNC(=O)C(c3ccccc3)c3ccccc3)CC2)cc1NC(=O)C(C)C` registered a Ki in data set [2] of 500 nM. Moreover, the IC50 in data set [5] was more than 1000 nM.

On to `CC(C)C(=O)Nc1cccc(C2CCN(CCCNC(=O)C(C)(c3ccccc3)c3ccccc3)CC2)c1`, for which the Ki in [2] was found to be 7.5 nM. Moreover, the half-maximal inhibitory concentration (IC50) in data set [5] is 140 nM.

In the case of `Cc1ccc(NC(=O)C(C)C)cc1C1CCN(CCCNC(=O)C(c2ccccc2)c2ccccc2)CC1`, in [2], the inhibition constant (Ki) came to 3 nM. Also, the IC50 in data set [5] turned out to be 27 nM. This molecule also came in with a concentration at 1 h in [11] of 69 ng/mL. For the same molecule, the concentration at 4 h was found to be 75 ng/mL in data set [12] and 13 ng/g in data set [13]. Moreover, the concentration at 2 h in [14] is 59 ng/mL.

In the case of `CC(C)C(=O)Nc1cccc(C2CCN(CCCCCNC(=O)C(c3ccccc3)c3ccccc3)CC2)c1`, in data set [2], the Ki came to 47 nM.

As for `Cc1ccc(NC(=O)C(C)C)cc1C1CCN(CCCNC(=O)C(c2ccc(F)cc2)c2ccc(F)cc2)CC1`, in data set [2], the Ki amounted to 0.62 nM. In data set [5], the IC50 came to 27 nM.

For the molecule `Cc1ccc(NC(=O)C(C)C)cc1C1CCN(CCCNC(=O)C2(c3ccc(F)cc3)CCCCC2)CC1`, the Ki in data set [2] amounted to 1.9 nM. For the same molecule, in [5], the 50% inhibitory concentration (IC50) came out at 190 nM.

In [2], `Cc1ccc(NC(=O)C(C)C)cc1C1CCN(CCCNC(=O)C(C)c2ccccc2)CC1` (single isomer, unassigned; form 2) displayed a Ki of 37 nM. Also, the half-inhibitory concentration (IC50) in data set [5] stood at 130 nM.

In the case of `CC(C)C(=O)Nc1cc(C2CCN(CCCNC(=O)C(c3ccc(F)cc3)c3ccc(F)cc3)CC2)c(F)cc1F`, the concentration in data set [1] peaked (Cmax) at 80 ng/mL. For the same molecule, the affinity in data set [2] corresponds to a Ki of 1.8 nM. Moreover, in the data set listed under Rattus norvegicus [15], the Activity was determined as 69.3 s. Further, the minimal effective dose in the data set filed under Rattus norvegicus [15] (Rattus norvegicus, read-out: MED) stood at 0.3 mg/kg. Moreover, the Time with Rattus norvegicus [10] was 69.3 s. The half-life in data set [3] is 2.1 h. Also, the Tmax in data set [4] worked out at 0.6 h. For the same molecule, the half-maximal inhibitory concentration (IC50) in data set [5] amounted to 34 nM. In [6], this molecule returned a bioavailability of 48%. Besides, the clearance is 60 mL/min/kg in [7] and 40 mL/min/kg in [9]. Also, the Vd in data set [8] is 3.6 L/kg.

In [2], `Cc1ccc(NC(=O)C(C)C)cc1C1CCN(CCCNC(=O)C2(c3ccc(F)cc3)CCCC2)CC1` showed a Ki of 3.8 nM. Also, the IC50 in [5] was found to be 44 nM.

In turn, `CC(C)C(=O)Nc1cccc(C2CCN(CCNC(=O)C(c3ccccc3)c3ccccc3)CC2)c1` showed a Ki in data set [2] of 1.9 nM. Besides, the IC50 in data set [5] was 57 nM.

Take `COCC1=C(C(=O)OC)[C@H](c2ccc(F)c(F)c2)N(C(=O)NCCCN2CCC(c3cccc(NC(C)=O)c3)CC2)C(=O)N1` [SNAP-7941]: in data set [2], the affinity, expressed as Ki, was 0.25 nM. The molecule further had a maximum concentration (Cmax) in data set [16] of 2.02 ng/mL. Moreover, the Vd in [17] came to 24 L/kg. Moreover, the bioavailability in data set [18] came to 6%. For the same molecule, the clearance in data set [19] was 153 mL/min/kg. This molecule also gave a half-life in data set [20] of 1.7 h. Also, in [21], the Tmax was determined as 4 h.

In turn, `CC(C)C(=O)Nc1cccc(C2CCN(CCCNC(=O)C(c3ccccc3)c3ccccc3)CC2)c1` showed a Ki in data set [2] of 1.9 nM. The 50% inhibitory concentration (IC50) in data set [5] was 25 nM. This molecule displayed a concentration at 1 h in data set [11] of 15 ng/mL. In addition, the concentration at 4 h in data set [12] stood at 15 ng/mL. In [14], this molecule had a concentration at 2 h of 12 ng/mL.

For the molecule `Cc1ccc(NC(=O)C(C)C)cc1C1CCN(CCCNC(=O)[C@H](C)c2ccc(F)cc2)CC1`, the Ki in [2] is 28 nM. In addition, the IC50 in data set [5] worked out at 65 nM.
